5 molecules from ChEMBL document CHEMBL1130028, “A comparison of structure-activity relationships between spermidine and spermine analogue antineoplastics” (J Med Chem, 1997) can be followed below.

Data set [1] deals with L1210. Briefly: Growth inhibitory activity against L1210 cells (48h). The data set is classed as functional, cell-based. Conditions: Mus musculus, L1210, 48 h. Put shortly:
(§1)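 Murine L1210 leukemia cells were kept in log growth in RPMI-1640 with 10% fetal calf serum or NuSerum, HEPES-MOPS buffer and 1 mM aminoguanidine. IC50 is the concentration giving 50% of untreated control growth, as the mean of at least two experiments.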

The nature of data set [2]: The chronic lethal dose administered as intraperitoneal injection in mice. The class given is ADME. Conditions: mouse, in vivo, ip. Put shortly:
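Female CD-1 mice, 10–12 weeks old. Analogue given as hydrochloride salt by ip injection three times daily for 6 days (18 doses). Appetite, weight and appearance monitored daily, and lethality scored 10 days after the final dose.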

The subject of data set [3] is L1210. Briefly: Percentage of spermine after 48 hr exposure to the compound (500(100)uM ) in L1210 cells. The data set is classed as functional, Mus musculus. Put shortly: (§2)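 Log-phase L1210 cells were treated for 48 h with analogue at two concentrations. Cells were washed twice in cold RPMI-1640 and extracted with 0.6 N HClO4. Putrescine, spermidine and spermine were quantified by HPLC of dansyl derivatives and given as percent of untreated controls. Runs were in triplicate with untreated controls.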

The nature of data set [4]: Effect on ornithine decarboxylase (ODC) tested at 1 uM at 4 hour in L1210 cells. The data set is classed as functional, Mus musculus. Put shortly:
(§3)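 L1210 cells were exposed to 1 μM analogue, for 4 h (ODC) or 6 h (AdoMetDC). Activity was measured as 14CO2 released from [14C]carboxyl-labelled L-ornithine (ODC) or S-adenosyl-L-methionine (AdoMetDC) and given as percent of untreated control. Each run included DEHSPM-treated positive controls. Values are the mean of at least three experiments.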

Data set [5] deals with L1210. The experiment in a line: Percentage of putrescine after 48 hr exposure to the compound (100(10)uM) in L1210 cells. The class given is functional, Mus musculus. Put shortly:
as §2

Data set [6] concerns L1210. Briefly: Percentage of spermidine after 48 hr of exposure to the compound (500(100)uM ) in L1210 cells. The data set is classed as functional, Mus musculus. Put shortly:
as §2

The test system of data set [7] is L1210. The experiment in a line: Percentage of spermine after 48 hr exposure to the compound (100(10)uM ) in L1210 cells. The class given is functional, Mus musculus. Put shortly: as §2
The test system of data set [8] is L1210. Briefly: Percentage of spermidine after 48 hr of exposure to the compound (100(10)uM ) in L1210 cells. The class given is functional, Mus musculus. Put shortly:
as §2

Data set [9] deals with L1210. Briefly: Intracellular levels in L1210 cells following 500 uM exposure. The class given is functional, Mus musculus. Put shortly:
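L1210 cells were grown 48 h in medium containing 500 μM analogue. Cellular contents were analysed by HPLC of dansyl derivatives and given as pmol/10^6 cells, as parent drug and metabolites with the % of total drug in the cell.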

Data set [10] concerns L1210. The experiment in a line: Percentage of putrescine after 48 hr exposure to the compound (500(100)uM )in L1210 cells. The class given is functional, Mus musculus. Put shortly:
as §2

For data set [11], the system named is L1210. The experiment in a line: Growth inhibitory activity against L1210 cells (96h). Conditions: Mus musculus, L1210, 96 h. The data set is classed as functional, cell-based. Put shortly:
as §1

For data set [12], the target named is Spermidine/spermine N(1)-acetyltransferase (SAT) (Mus musculus) (UniProt Q6P8J2+P48026). Briefly: Effect on Spermidine/Spermine-Acetyltransferase (SSAT ) at 10 uM at 48 hour in L1210 cells. The class given is functional, cell-based. Put shortly: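 L1210 cells were exposed to 10 μM triamine for 48 h. SSAT activity was taken as [14C]N1-acetylspermidine formed from spermidine and [14C]acetyl-CoA, given as percent of untreated control. DENSPM-treated cells served as positive control. Values are the mean of at least three experiments.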

The nature of data set [13]: Binding affinity values for polyamine transporter was determined.
The target in data set [14] is T1, S-adenosylmethionine decarboxylase proenzyme 1 (Mus musculus) (UniProt P0DMN7).
T1 sequence (whole entry): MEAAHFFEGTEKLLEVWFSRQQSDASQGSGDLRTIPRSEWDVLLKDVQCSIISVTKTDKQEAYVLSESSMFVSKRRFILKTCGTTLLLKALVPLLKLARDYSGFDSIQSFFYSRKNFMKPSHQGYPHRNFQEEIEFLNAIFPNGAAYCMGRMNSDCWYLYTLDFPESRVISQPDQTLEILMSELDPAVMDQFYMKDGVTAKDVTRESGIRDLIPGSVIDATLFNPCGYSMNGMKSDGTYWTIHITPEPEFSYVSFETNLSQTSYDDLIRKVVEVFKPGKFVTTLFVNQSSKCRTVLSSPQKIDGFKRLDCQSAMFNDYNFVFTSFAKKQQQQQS
Briefly: Effect on S-Adenosyl-methionine decarboxylase (AdoMetDC) tested at 1 uM at 6 hour in L1210 cells. The class given is functional, cell-based. Put shortly: as §3

In data set [15] the test system is L1210. The experiment in a line: Percentage of putrescine after 48 hr exposure to the compound (15 uM )in L1210 cells. The class given is functional, Mus musculus. Put shortly: as §2
Data set [16] has as its system L1210. The experiment in a line: Percentage of spermidine after 48 hr of exposure to the compound (15 uM ) in L1210 cells. The class given is functional, Mus musculus. Put shortly: as §2
The subject of data set [17] is L1210. Briefly: Percentage of spermidine after 48 hr of exposure to the compound (75 uM ) in L1210 cells. The class given is functional, Mus musculus. Put shortly: as §2
For data set [18], the system named is L1210. The experiment in a line: Percentage of putrescine after 48 hr exposure to the compound (75 uM ) in L1210 cells. The data set is classed as functional, Mus musculus. Put shortly:
as §2

Data set [19] relates to L1210. The experiment in a line: Percentage of putrescine after 48 hr exposure to the compound (0.9 uM ) in L1210 cells. The data set is classed as functional, Mus musculus. Put shortly:
(§4)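 Murine L1210 leukemia cells in log-phase growth (RPMI-1640, 10% fetal calf serum or NuSerum, HEPES-MOPS, 1 mM aminoguanidine) exposed to analogue for 48 h. Cells washed twice with cold RPMI-1640 and extracted with 0.6 N HClO4. PUT, SPD and SPM measured by HPLC of DANSYL derivatives and given as percent of untreated controls. Triplicate flasks per experiment.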

Data set [20] relates to L1210. Briefly: Percentage of spermidine after 48 hr of exposure to the compound (4.5 uM ) in L1210 cells. The data set is classed as functional, Mus musculus. Put shortly:
as §4

Data set [21] concerns L1210. The experiment in a line: Percentage of spermidine after 48 hr of exposure to the compound (0.9 uM ) in L1210 cells. The class given is functional, Mus musculus. Put shortly: as §4
The subject of data set [22] is L1210. The experiment in a line: Percentage of spermine after 48 hr exposure to the compound (4.5 uM ) in L1210 cells. The class given is functional, Mus musculus. Put shortly: as §4
In data set [23] the test system is L1210. The experiment in a line: Percentage of putrescine after 48 hr exposure to the compound (4.5 uM ) in L1210 cells. The data set is classed as functional, Mus musculus. Put shortly:
as §4

Sequence of Spermidine/spermine N(1)-acetyltransferase (SAT) (Mus musculus) (P48026 whole entry, looked up): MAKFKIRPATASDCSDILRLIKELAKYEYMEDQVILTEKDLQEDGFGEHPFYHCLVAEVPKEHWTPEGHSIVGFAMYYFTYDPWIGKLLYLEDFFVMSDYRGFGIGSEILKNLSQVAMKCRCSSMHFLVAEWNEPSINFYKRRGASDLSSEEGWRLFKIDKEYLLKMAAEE
Sequence of Spermidine/spermine N(1)-acetyltransferase (SAT) (Mus musculus) (Q6P8J2 whole entry, looked up): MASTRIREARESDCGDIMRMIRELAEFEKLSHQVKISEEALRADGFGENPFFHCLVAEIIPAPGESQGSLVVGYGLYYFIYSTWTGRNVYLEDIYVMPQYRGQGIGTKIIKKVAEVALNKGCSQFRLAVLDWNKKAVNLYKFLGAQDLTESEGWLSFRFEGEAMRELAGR

In the data set with L1210 [1], `CCNCCCCCNCCCCNCCCCCNCC` gave an IC50 of 0.4 µM. In data set [2], the LD50 is 36 mg/kg/day.
As for `CCNCCCNCCCNCC`, the Polyamine was 47% in the data set with L1210 [3]; 0% in the data set with L1210 [5]; 7% in the data set on L1210 [6]; 74% with L1210 [7]; 17% with L1210 [8]; 0% with L1210 [10]. The molecule also registered an ODC in data set [4] of 80%. For the same molecule, the “Picoequivalents of amine/10e6 cells” value in the data set on L1210 [9] came to 13700. Moreover, the IC50 is greater than 100 µM in the data set on L1210 [1] and 10 µM in the data set on L1210 [11]. Moreover, the SSAT in data set [12] came out at 780%. The affinity in data set [13] corresponds to a Ki of 250 µM. In addition, in data set [14], the AdoMetDC stood at 45%.
For `CNCCCCCNCCCCCNC`, in data set [4], the ODC is given as 105%. The Polyamine with L1210 [15] was 0%; in the data set with L1210 [16] it was 33%; in the data set with L1210 [17], 20%; in the data set on L1210 [18], 0%. For the same molecule, the “Picoequivalents of amine/10e6 cells” value in the data set with L1210 [9] came out at 15500. Further, the IC50 was found to be 15 µM with L1210 [1] and 0.4 µM with L1210 [11]. In [12], this molecule registered an SSAT of 90%. In addition, the Ki in data set [13] is 130 µM. The molecule also returned an AdoMetDC in data set [14] of 97%.
Molecule `CCNCCCCNCCCCCNCCCCNCC` came in with an LD50 in data set [2] of 48 mg/kg/day.
`NCCCNCCCN` [NORSPERMIDINE] had an ODC in [4] of 11%. The Polyamine in the data set on L1210 [19] worked out at 38%; in the data set with L1210 [20], 12%; in the data set on L1210 [21], 44%; in the data set on L1210 [22] it was 83%; in the data set with L1210 [23], 0%. In addition, the IC50 in the data set with L1210 [1] turned out to be 0.9 µM; in the data set on L1210 [11], 0.5 µM. In data set [12], this molecule showed an SSAT of 150%. In [13], the affinity corresponds to a Ki of 7.2 µM. The AdoMetDC in data set [14] came to 62%.
